Assay results: ChEMBL document CHEMBL1177701, “Synthesis, biological evaluation, and structure-activity relationships of dithiolethiones as inducers of cytoprotective phase 2 enzymes” (J Med Chem, 2010)
The source made the active and inactive calls. The calls are words filed in the database; no cut-off is given here.

Assays:
Rattus norvegicus [1] = test: Ex vivo induction of NQO1 in Sprague-Dawley rat bladder at 7.5 umol/kg/day, po for 10 days measured on day 11 relative to control; type: functional
Outline: (§1)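 Female Sprague-Dawley rats, 6 per group, gavaged with compound at 7.5 µmol/kg/day or soya oil for 10 days and killed on day 11. Bladder homogenized in ice-cold 0.2% Triton X-100 and cleared by centrifugation. NQO1 activity measured by the Ernster method, GST by the Habig method. Reported as treated/control mean ± SEM, ANOVA with Student-Newman-Keuls test.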

Rattus norvegicus [2] = test: Ex vivo induction of GST in Sprague-Dawley rat bladder at 7.5 umol/kg/day, po for 10 days measured on day 11 relative to control; type: functional; outline: as §1
[3] = target: T1, Nuclear factor erythroid 2-related factor 2 (Rattus norvegicus) (UniProt O54968); test: Induction of Nrf-mediated GCL protein expression in wild type rat NBT2 cells at 25 uM after 24 hrs Western blot analysis; type: functional, cell-based
T1 sequence (whole entry): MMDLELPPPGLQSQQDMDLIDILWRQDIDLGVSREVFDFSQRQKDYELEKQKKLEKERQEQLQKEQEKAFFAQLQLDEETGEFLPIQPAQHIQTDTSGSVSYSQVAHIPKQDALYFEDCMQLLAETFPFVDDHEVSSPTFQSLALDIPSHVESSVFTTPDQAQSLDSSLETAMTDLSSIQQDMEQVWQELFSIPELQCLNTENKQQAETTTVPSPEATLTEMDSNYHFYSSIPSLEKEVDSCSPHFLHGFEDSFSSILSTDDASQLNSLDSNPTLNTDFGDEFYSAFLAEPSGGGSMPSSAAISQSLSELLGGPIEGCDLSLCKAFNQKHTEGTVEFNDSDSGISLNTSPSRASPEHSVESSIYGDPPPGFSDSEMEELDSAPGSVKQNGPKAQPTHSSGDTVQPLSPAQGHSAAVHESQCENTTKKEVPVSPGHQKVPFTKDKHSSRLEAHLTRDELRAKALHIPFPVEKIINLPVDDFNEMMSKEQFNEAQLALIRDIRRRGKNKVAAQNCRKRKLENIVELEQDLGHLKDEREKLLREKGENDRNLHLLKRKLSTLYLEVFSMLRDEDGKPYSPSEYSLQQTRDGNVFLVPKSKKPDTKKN
Outline: (§2)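 NBT-II cells transfected with Nrf2 stealth RNAi or control RNAi (0.584 nmol per dish, lipofectamine 2000) for 48 h. Then treated with compound at 25 µM or vehicle for 24 h, with 0.1% DMSO final. Lysates analyzed by Western blot for Nrf2, GCL, GST-α, GST-μ and NQO1, with GAPDH as loading control.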

Rattus norvegicus [4] = test: Ex vivo induction of NQO1 in Sprague-Dawley rat lung at 7.5 umol/kg/day, po for 10 days measured on day 11 relative to control; type: functional
Outline: (§3)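 Organs taken from the same rats used for the bladder study: female Sprague-Dawley, compound at 7.5 µmol/kg/day by gavage or soya oil for 10 days, killed on day 11. GI contents rinsed out under cold water and tissues stored at −80°C. Homogenized in 0.2% Triton X-100 and centrifuged. Supernatant NQO1 activity measured by the Ernster method, expressed as treated/control.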

Rattus norvegicus [5] = test: Ex vivo induction of NQO1 in Sprague-Dawley rat jejunum at 7.5 umol/kg/day, po for 10 days measured on day 11 relative to control; type: functional; outline: as §3
[6] = target: T1, Nuclear factor erythroid 2-related factor 2 (Rattus norvegicus); test: Induction of Nrf-mediated GST-alpha protein expression in wild type rat NBT2 cells at 25 uM after 24 hrs Western blot analysis; type: functional, cell-based; outline: as §2
Rattus norvegicus [7] = test: Ex vivo induction GST-alpha protein expression in Sprague-Dawley rat bladder at 7.5 umol/kg/day, po for 10 days measured on day 11 by Western blot analysis; type: functional, organism-based
Outline: (§4)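 Female Sprague-Dawley rats, 3 per group, gavaged once daily with compound at 7.5 µmol/kg or soya oil vehicle for 10 days. Killed on day 11. Bladder homogenized in 10 mM Tris-HCl pH 7.4, 0.25 M sucrose, 1 mM PMSF, 1 µg/ml leupeptin. 25-40 µg protein run by SDS-PAGE, then Western blot, with GAPDH as loading control.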

NBT2 [8] = test: Induction of GST-alpha protein expression in rat NBT2 cells after 24 hrs by Western blot analysis; type: functional, cell-based
Outline: (§5)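 NBT-II rat bladder carcinoma cells grown in MEM with 10% FBS. Plated overnight, then exposed to compound at 25 or 50 µM for 24 h, with 0.1% DMSO final. Cells trypsinized, lysed with 1 mM PMSF and sonicated. 25-40 µg protein taken for Western blot, GAPDH as loading control. At least two experiments.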

NBT2 [9] = test: Induction of GST-alpha protein expression in Nrf gene knockout rat NBT2 cells at 25 uM after 24 hrs Western blot analysis; type: functional, cell-based; outline: as §2
Rattus norvegicus [10] = test: Ex vivo induction of NQO1 in Sprague-Dawley rat kidney at 7.5 umol/kg/day, po for 10 days measured on day 11 relative to control; type: functional; outline: as §3
Rattus norvegicus [11] = test: Ex vivo induction of NQO1 in Sprague-Dawley rat duodenum at 7.5 umol/kg/day, po for 10 days measured on day 11 relative to control; type: functional; outline: as §3
Rattus norvegicus [12] = test: Ex vivo induction of NQO1 in Sprague-Dawley rat ileum at 7.5 umol/kg/day, po for 10 days measured on day 11 relative to control; type: functional; outline: as §3
[13] = target: T1, Nuclear factor erythroid 2-related factor 2 (Rattus norvegicus); test: Induction of Nrf-mediated GST-mu protein expression in wild type rat NBT2 cells at 25 uM after 24 hrs Western blot analysis; type: functional, cell-based; outline: as §2
Rattus norvegicus [14] = test: Ex vivo induction of NQO1 in Sprague-Dawley rat liver at 7.5 umol/kg/day, po for 10 days measured on day 11 relative to control; type: functional; outline: as §3
NBT2 [15] = test: Induction of GST-mu protein expression in rat NBT2 cells after 24 hrs by Western blot analysis; type: functional, cell-based; outline: as §5
NBT2 [16] = test: Induction of Nrf protein expression in Nrf gene knockout rat NBT2 cells at 25 uM after 24 hrs Western blot analysis; type: functional, cell-based; outline: as §2
Rattus norvegicus [17] = test: Ex vivo induction of NQO1 in Sprague-Dawley rat colon at 7.5 umol/kg/day, po for 10 days measured on day 11 relative to control; type: functional; outline: as §3
Rattus norvegicus [18] = test: Ex vivo induction GCL protein expression in Sprague-Dawley rat bladder at 7.5 umol/kg/day, po for 10 days measured on day 11 by Western blot analysis; type: functional, organism-based; outline: as §4
Rattus norvegicus [19] = test: Ex vivo induction of NQO1 in Sprague-Dawley rat stomach at 7.5 umol/kg/day, po for 10 days measured on day 11 relative to control; type: functional; outline: as §3
NBT2 [20] = test: Induction of GCL protein expression in Nrf gene knockout rat NBT2 cells at 25 uM after 24 hrs Western blot analysis; type: functional, cell-based; outline: as §2
Rattus norvegicus [21] = test: Ex vivo induction GST-mu protein expression in Sprague-Dawley rat bladder at 7.5 umol/kg/day, po for 10 days measured on day 11 by Western blot analysis; type: functional, organism-based; outline: as §4
[22] = target: T1, Nuclear factor erythroid 2-related factor 2 (Rattus norvegicus); test: Induction of Nrf-mediated NQO1 protein expression in wild type rat NBT2 cells at 25 uM after 24 hrs Western blot analysis; type: functional, cell-based; outline: as §2
Rattus norvegicus [23] = test: Ex vivo induction GST-pi protein expression in Sprague-Dawley rat bladder at 7.5 umol/kg/day, po for 10 days measured on day 11 by Western blot analysis; type: functional, organism-based; outline: as §4
NBT2 [24] = test: Induction of NQO1 protein expression in rat NBT2 cells after 24 hrs by Western blot analysis; type: functional, cell-based; outline: as §5
NBT2 [25] = test: Induction of GST-pi protein expression in rat NBT2 cells at 25 to 50 uM after 24 hrs by Western blot analysis; type: functional, cell-based; outline: as §5
[26] = target: T1, Nuclear factor erythroid 2-related factor 2 (Rattus norvegicus); test: Induction of Nrf in wild type rat NBT2 cells at 25 uM after 24 hrs Western blot analysis; type: functional, cell-based; outline: as §2
NBT2 [27] = test: Induction of NQO1 protein expression in Nrf gene knockout rat NBT2 cells at 25 uM after 24 hrs Western blot analysis; type: functional, cell-based; outline: as §2
NBT2 [28] = test: Induction of GST-mu protein expression in Nrf gene knockout rat NBT2 cells at 25 uM after 24 hrs Western blot analysis; type: functional, cell-based; outline: as §2
NBT2 [29] = test: Induction of GCL protein expression in rat NBT2 cells at 25 to 50 uM after 24 hrs by Western blot analysis; type: functional, cell-based; outline: as §5
[30] = Dissociation constant, pKa of the compound; type: physicochemical

CCOC(=O)C1Cc2ssc(=S)c2C1 (stereo not given)
fold change (FC) (Rattus norvegicus [1]): 1.23
fold change (FC) (Rattus norvegicus [2]): 1.11

Cc1cssc1=S
fold change (FC) (Rattus norvegicus [1]): 1.83
fold change (FC) (Rattus norvegicus [2]): 1.23

COC(=O)c1cssc1=S
Activity [3]: Active
fold change (FC) (Rattus norvegicus [4]): 1.07
fold change (FC) (Rattus norvegicus [5]): 1.13
Activity [6]: Active
Activity (Rattus norvegicus [7]): Active
Activity (NBT2 [8]): Dose-dependent effect
Activity (NBT2 [9]): inactive
fold change (FC) (Rattus norvegicus [10]): 1.45
fold change (FC) (Rattus norvegicus [11]): 1.17
fold change (FC) (Rattus norvegicus [1]): 5.05
fold change (FC) (Rattus norvegicus [12]): 0.95
Activity [13]: Active
fold change (FC) (Rattus norvegicus [14]): 1.07
Activity (NBT2 [15]): Dose-dependent effect
Activity (NBT2 [16]): inactive
fold change (FC) (Rattus norvegicus [17]): 0.89
Activity (Rattus norvegicus [18]): Active
fold change (FC) (Rattus norvegicus [19]): 2.36
Activity (NBT2 [20]): inactive
Activity (Rattus norvegicus [21]): Active
fold change (FC) (Rattus norvegicus [2]): 2.69
Activity [22]: Active
Activity (Rattus norvegicus [23]): inactive
Activity (NBT2 [24]): Dose-dependent effect
Activity (NBT2 [25]): inactive
Activity [26]: Active
Activity (NBT2 [27]): inactive
Activity (NBT2 [28]): inactive
Activity (NBT2 [29]): Active

CC1Cc2ssc(=S)c2C1 (stereo not given)
fold change (FC) (Rattus norvegicus [1]): 1.81
fold change (FC) (Rattus norvegicus [2]): 1.31

S=c1ssc2c1CCC2
fold change (FC) (Rattus norvegicus [4]): 1.26
fold change (FC) (Rattus norvegicus [5]): 1.44
fold change (FC) (Rattus norvegicus [10]): 1.87
fold change (FC) (Rattus norvegicus [11]): 2.82
fold change (FC) (Rattus norvegicus [1]): 3.14
fold change (FC) (Rattus norvegicus [12]): 1.36
fold change (FC) (Rattus norvegicus [14]): 1.26
fold change (FC) (Rattus norvegicus [17]): 1.28
fold change (FC) (Rattus norvegicus [19]): 3.55
fold change (FC) (Rattus norvegicus [2]): 1.68

S=c1ssc2c1CCCCCC2
fold change (FC) (Rattus norvegicus [1]): 1.08
fold change (FC) (Rattus norvegicus [2]): 1.11

Cc1c(S)ssc1=S
fold change (FC) (Rattus norvegicus [1]): 1.29
fold change (FC) (Rattus norvegicus [2]): 1.08

S=c1ssc2c1CCCCC2
fold change (FC) (Rattus norvegicus [1]): 1.2
fold change (FC) (Rattus norvegicus [2]): 1.14

S=c1ssc2c1CCCC2
fold change (FC) (Rattus norvegicus [1]): 1.46
fold change (FC) (Rattus norvegicus [2]): 1.05

COC(=O)C1CCc2c1ssc2=S (stereo not given)
fold change (FC) (Rattus norvegicus [4]): 1.08
fold change (FC) (Rattus norvegicus [5]): 1.11
fold change (FC) (Rattus norvegicus [10]): 1.76
fold change (FC) (Rattus norvegicus [11]): 1.14
fold change (FC) (Rattus norvegicus [1]): 4.39
fold change (FC) (Rattus norvegicus [12]): 1.07
fold change (FC) (Rattus norvegicus [14]): 1.1
fold change (FC) (Rattus norvegicus [17]): 1.07
fold change (FC) (Rattus norvegicus [19]): 1.98
fold change (FC) (Rattus norvegicus [2]): 2.31

CC1CCc2c1ssc2=S (stereo not given)
fold change (FC) (Rattus norvegicus [1]): 1.91
fold change (FC) (Rattus norvegicus [2]): 1.3

O=C(O)c1cssc1=S
pKa [30]: 2.8
fold change (FC) (Rattus norvegicus [1]): 3.69
fold change (FC) (Rattus norvegicus [2]): 2.11

S=c1ssc(S)c1-c1ccccc1
fold change (FC) (Rattus norvegicus [1]): 1.11
fold change (FC) (Rattus norvegicus [2]): 1.03
